Shown are actives, neighbours in structure and some others; about 1.4% of the full set was active somewhere.
NR2E3 ag-1 = NR2E3 (human) agonism. hit rate 0.12% among 320,000. inhibition of corepressor binding, % at 4.78 µM. Q9Y5X4. GST-NR2E3/biotin-RetCOR TR-FRET, 1536-well;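 active = percent inhibition above the cutoff of mean plus 3 SD of all tested compounds, set per screening campaign, cut at about 20% in these data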;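 also: 0% = DMSO wells and 100% = biotin wells as full block of FRET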
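Test system – NR2E3–RetCOR corepressor complex · Quantity – NR2E3 fusion 1.35 nM · Buffer or medium – Tris pH 7.5 · Incubation – Compound–protein incubation for 5 h at 4 °C · Technique – TR-FRET, Eu(K)-anti-GST donor, streptavidin-D2 acceptor, ex 340, em 617/671 nm · Evaluation – percent inhibition of 671/617 nm emission ratio versus biotin and DMSO controls · Plate – 1536-well format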
PG9 Ab binder = binds the HIV-1 gp120 antibody PG9 | TR-FRET gp120-PG9 antibody binding | inhibition, % at 6.7 µM | hit rate 0.43% among 360,000; in the data active = inhibition above about 8.5%
Rev-erbA mod = modulators of human Rev-erb alpha DNA binding; P20393; activity, % at 10 µM; Rev-erbα–FITC-DNA binding, fluorescence polarization, 90 min; hit rate 0.79% among 370,000;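 active = activity above about 14%, limit read from the data; passing the limit was not always enough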;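 also: 0% = DMSO wells with 35 nM protein and 100% = DMSO wells with 750 nM protein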
Target sequence (P20393 whole entry, looked up): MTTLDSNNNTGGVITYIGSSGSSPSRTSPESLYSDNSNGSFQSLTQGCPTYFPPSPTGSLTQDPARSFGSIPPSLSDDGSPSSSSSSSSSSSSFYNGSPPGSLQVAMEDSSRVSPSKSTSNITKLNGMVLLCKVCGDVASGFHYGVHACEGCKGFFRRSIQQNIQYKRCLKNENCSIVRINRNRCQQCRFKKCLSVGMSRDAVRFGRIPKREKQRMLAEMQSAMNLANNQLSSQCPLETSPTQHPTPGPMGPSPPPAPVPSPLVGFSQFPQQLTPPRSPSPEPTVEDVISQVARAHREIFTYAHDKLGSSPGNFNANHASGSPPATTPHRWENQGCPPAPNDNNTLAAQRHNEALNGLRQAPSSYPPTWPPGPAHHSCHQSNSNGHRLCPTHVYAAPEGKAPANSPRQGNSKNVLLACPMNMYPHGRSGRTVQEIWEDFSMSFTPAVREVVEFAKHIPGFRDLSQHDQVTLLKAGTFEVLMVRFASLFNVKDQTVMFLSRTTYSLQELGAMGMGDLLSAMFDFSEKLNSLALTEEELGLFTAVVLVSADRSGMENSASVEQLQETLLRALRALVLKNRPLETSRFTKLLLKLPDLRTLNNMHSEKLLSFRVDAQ
NR2E3 ag-2 = agonists of human NR2E3 nuclear receptor; Q9Y5X4; CHO-S Gal4-NCOR/VP16-NR2E3 two-hybrid, luciferase; inhibition of corepressor binding, % at 3.98 µM; hit rate 0.35% among 360,000; AID 602229;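 active = inhibition above the mean of all tested compounds plus 3 SD, cut at about 70% in these data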;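 also: 0% = DMSO with NR2E3 transfected cells and 100% = cells lacking NR2E3 construct; higher means lower luciferase signal from less NR2E3 corepressor binding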
NR2E3 ag confirm = confirmation of human NR2E3 agonists. hit rate 51% among 2,300. inhibition, % at 3.98 µM. CHO-S mammalian two-hybrid NR2E3-NCOR, luciferase luminescence. shares compounds with NR2E3 ag-2;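 active = average inhibition above a cutoff equal to the mean inhibition of all tested compounds plus one SD, cut at about 70% in these data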;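 also: 0% = DMSO in NR2E3 cells and 100% = DMSO in cells lacking NR2E3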
VP16 counter = GAL4-VP16 reporter inhibition in NR2E3 agonist counterscreen; hit rate 29% among 2,300; shares compounds with NR2E3 ag-2; inhibition, % at 3.98 µM; AID 624379; CHO-S GAL4-VP16 luciferase reporter, luminescence;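 active = mean inhibition above a cutoff equal to the average over all tested compounds plus one standard deviation, cut at about 70% in these data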;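 also: luciferase from a UAS reporter driven by GAL4-VP16 transactivation; 0% = DMSO with VP16-transfected cells and 100% = DMSO with cells lacking VP16; higher means less reporter light so more repression of VP16 activity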
The depositor's hits bear a star; . = no result shown.

SMILES | NR2E3 ag-1 | PG9 Ab binder | Rev-erbA mod | NR2E3 ag-2 | NR2E3 ag confirm | VP16 counter
Cc1nnc(SC(C)C(=O)Nc2sc3c(c2C#N)CCCC3)[nH]c1=O (stereo unspecified) | 2 | 0 | -1 | -3 | . | .
COC(=O)c1cc(-c2ccc(Oc3ccccc3)cc2)c(=O)n2c1CCC2 | . | . | 6 | . | . | .
Cc1cn([C@@H](CCCCNC(=O)OC(C)(C)C)C(=O)NCCCCCCCCCCC(=O)N2CCN(C(=O)OC(C)(C)C)CC2)nn1 | 3 | . | . | 56 | 74* | 64
O=S(=O)(c1ccc2c(c1)C(O)c1ccccc1CC2)C(F)(F)F (stereo unspecified) | 0 | -1 | 4 | 56 | 57 | 53
Cc1cc(C)cc(C(=O)OCCCN(C)C2CN(Cc3cn(Cc4ccccc4Cl)nn3)S(=O)(=O)C2)c1 (stereo unspecified) | . | . | 9 | . | . | .
CCn1c(=NC(=O)CCS(=O)(=O)c2ccccc2)sc2cccc(OC)c21 | 1 | -1 | 5 | -6 | . | .
Cc1cc(-n2c(C)cc(C(=O)CSc3[nH]c(=O)cc(C(F)(F)F)c3C#N)c2C)no1 | 4 | 0 | 2 | 98* | 99* | 89*
COC(=O)c1ccc(Cn2ccc3ccc(-c4ccc5ccn(Cc6ccccc6)c5c4)cc32)cc1 | . | . | -4 | . | . | .
O=c1c2ccccc2ncn1-c1cccc(Cl)c1 | 0 | -3 | 2 | -8 | . | .
O=C(Nc1cccc(Cl)c1)OC1CCC12CCC(c1ccccc1)CC2 (stereo unspecified) | . | . | -3 | . | . | .
CCOC(=O)[C@@]12CN(C(=O)OC(C)(C)C)CC=C1N(Cc1ccc(OC)cc1)C(=O)[C@H]2CC(=O)NCCC(C)C | . | . | -2 | . | . | .
Cn1nc(C(F)(F)F)c(/C=N/OC(=O)c2ccccc2)c1SCc1ccc(Cl)cc1 | -3 | 2 | 7 | -13 | . | .
Oc1c(I)cc(Cl)c2cccnc12 | -3 | -3 | -6 | 4 | . | .
O=C(NCc1ccc(C(F)(F)F)cc1)C1CC(c2ccc(C(F)(F)F)cc2)=NO1 (stereo unspecified) | 2 | 0 | -2 | 81* | 81* | 60
CC(=O)N1CCN(c2ccc(OCC3CO[C@](Cn4ccnc4)(c4ccc(Cl)cc4Cl)O3)cc2)CC1 (stereo partly specified) | . | . | 7 | . | . | .
O=C(c1ccc(F)cc1)C1CCN(c2ncnc3sccc23)CC1 | . | . | 5 | . | . | .
C/C(=N\NC(=S)NC1CCCCC1)c1ccccc1 | -2 | 0 | 0 | 55 | 27 | -43
CC(=O)Nc1nnc(SCC(=O)NC2CC2)s1 | 4 | -1 | -2 | -11 | . | .
S=c1[nH]nc(-c2cc(-c3ccsc3)n[nH]2)n1-c1cccc2ccccc12 | 2 | 2 | -3 | 49 | 18 | -17
O=[N+]([O-])c1cc(CN2CCN(c3ccccc3)CC2)c(O)c2ncccc12 | -1 | -6 | 5 | 83* | 74* | 20
Cc1coc2c(C)c3oc(=O)c4c(c3cc12)CCCC4 | 1 | 0 | 16 | -10 | . | .
C/C=C(/C)C(=O)OC1CC(C)(C)C[C@H]2C3=CC[C@@H]4[C@@]5(C)CCC(O[C@@H]6O[C@@H](C(=O)O)[C@@H](O)C(O[C@@H]7OC[C@H](O)[C@@H](O)[C@@H]7O[C@@H]7OC(CO)C(O)[C@@H](O)[C@@H]7O)C6O[C@@H]6OC(CO)C(O)C(O)C6O)[C@@](C)(CO)[C@@H]5CC[C@]4(C)[C@]3(C)CC(O)[C@@]12CO (stereo partly specified) | . | . | . | 48 | 40 | 17
O=C(NCCc1ccccc1F)c1cc2ccccn2n1 | . | . | -3 | . | . | .
O=[N+]([O-])c1ccc(S(=O)(=O)Nc2ccncc2)cc1 | -3 | -3 | 6 | -20 | . | .
Cc1ccc(C(=O)NC2CCCN(c3ccc(C(F)(F)F)cn3)C2)cn1 (stereo unspecified) | 4 | -1 | 3 | 11 | . | .
SMILES | NR2E3 ag-1 | PG9 Ab binder | Rev-erbA mod | NR2E3 ag-2 | NR2E3 ag confirm | VP16 counter
CC(C)C(NC(=O)Cc1ccccc1)C(=O)N1CCN(c2cccc(Cl)c2)CC1 (stereo unspecified) | 0 | 1 | -2 | 63 | 65 | 42
C=C1C(=O)C=C[C@]2(C)C[C@@H]3OC(=O)[C@](C)(O)[C@H]3C[C@@H]12 | 3 | 1 | -1 | 63 | 36 | 6
Cc1ccc(-n2c(SCC(=O)c3ccccc3Br)nnc2-c2ccncc2)cc1 | . | . | -3 | . | . | .
OC(c1ccc(Cl)c(F)c1)c1ncc(-c2ccc(F)cc2)[nH]1 (stereo unspecified) | . | -1 | 2 | 80* | 78* | 63
CC(C)(N[C@@H](Cc1c[nH]c2ccccc12)C(=O)NCCc1c[nH]c2ccccc12)C(=O)NC1CCCCC1 | . | . | 5 | . | . | .
COc1ccc(OC)c2c1sc(=NC(=O)c1ccco1)n2C | 3 | 1 | 16 | -24 | . | .
CCCCc1ccc(S(=O)(=O)NCCc2ccncc2)cc1 | 1 | -1 | -1 | 70 | 73* | 65
CS(=O)(=O)c1ccc2nc(NC(=O)Nc3ccc(Cl)c(Cl)c3)sc2c1 | 8 | -1 | 8 | -16 | . | .
COc1ccc(Cn2ccc3ccc(-c4ccc5ccn(C(=O)c6ccccc6)c5c4)cc32)cc1 | . | . | -15 | . | . | .
Cc1ccc(Cn2cc(CN3[C@@H](CC(C)C)COc4cc(Br)ccc4S3(=O)=O)nn2)cc1 | . | . | -1 | . | . | .
Cc1ccc(NC(=O)CNC(=O)c2cccc(C)c2)nc1 | 2 | -2 | 1 | 53 | 75* | 18
CCOc1ccc(CCNC(=O)Cc2ccccc2)cc1OCC | . | . | -8 | . | . | .
Cc1ccc(NC(=O)c2sc3ncn(CC(=O)N4CCN(c5ccccn5)CC4)c(=O)c3c2C)cc1F | -1 | -2 | -2 | 76* | 14 | 35
Cc1c(CN(C)C(=O)c2sc3cc(Cl)ccc3c2Cl)cnn1C | 0 | -3 | 4 | 48 | 72* | 66
CCN1/C(=C/c2ccc3ccccc3[n+]2CC)C=Cc2ccccc21 | -9 | -14 | -34 | 88* | 98* | 88*
Cc1ccc(NC(=O)CSc2nnnn2-c2ccc3c(c2)OCO3)cc1C | 2 | -1 | 0 | 91* | 100* | 1
CCn1c(=O)cc(OCC(=O)Nc2cccnc2)c2ccccc21 | 2 | 0 | 4 | -33 | . | .
CCC[C@H]1[C@@H](NC(=O)c2ccc(C)cc2)CC[C@@]23CCCN2C(=O)CCC[C@@H]13 | . | . | 1 | . | . | .
O=C1CC(c2cccc(Cl)c2)Cc2nc(N3CCOCC3)ncc21 (stereo unspecified) | -1 | -1 | -1 | 2 | . | .
CN1C(=O)C(c2cn(C)c3ccccc23)(c2cn(C)c3ccccc23)c2ccccc21 | . | . | 7 | . | . | .
COCCNC(=O)[C@]1(C#N)CC(=O)N(C)[C@@H]1c1ccccc1 | . | . | 5 | . | . | .
Cc1ccc(S(=O)(=O)N2[C@@H](c3ccc(F)cc3)C(C(=O)O)=CC[C@H]2c2ccc(C(C)C)cc2)cc1 | 2 | 2 | -5 | 73* | 30 | 50
COC(=O)[C@]12C[C@H](CC(=O)N3CCSCC3)C(=O)N(Cc3cccc4ccccc34)C1=C[C@H](C(C)C)O[C@@H]2C1CC1 | . | . | 0 | . | . | .
Cc1cc(C)c(C#N)c(SCC(=O)c2cccs2)n1 | 3 | 4 | 7 | -90 | . | .
CCOC(=O)[C@@]12CCC3=C1N(CCC3)C(=O)[C@H](CC(=O)NCCc1ccccc1OC)C2 | . | . | 0 | . | . | .
COc1ccc(-c2csc(NC(=O)C3CCN(c4ncnc5sc(C)c(C)c45)CC3)n2)cc1OC | -3 | -1 | 0 | 78* | 74* | 79*

Bioassay records (PubChem)
